Here are results for 15 compounds from the M2OR odorant receptor database.

Substitutions are numbered along the chain they refer to.
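Note: active if original authors judged signal statistically different from baseline.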

For the first assay, the system named is T1, OR5W2 R189C.
T1 sequence (whole entry): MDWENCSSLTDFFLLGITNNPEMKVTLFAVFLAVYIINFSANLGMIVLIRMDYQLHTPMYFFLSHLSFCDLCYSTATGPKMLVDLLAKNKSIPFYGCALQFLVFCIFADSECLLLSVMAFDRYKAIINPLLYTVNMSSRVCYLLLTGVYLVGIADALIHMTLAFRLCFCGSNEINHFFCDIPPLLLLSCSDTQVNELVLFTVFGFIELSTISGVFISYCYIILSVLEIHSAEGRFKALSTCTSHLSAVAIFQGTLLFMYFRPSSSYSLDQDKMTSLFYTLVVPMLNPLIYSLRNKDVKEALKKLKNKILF
The conditions noted are these: stereoisomer not certain. In outline:
(§1)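 Whether a receptor–molecule pair is responsive (active) rests on the original authors' judgment that its measured signal was statistically different from baseline. Pairs without that judgment are non-responsive (inactive). Sources used varied assay methods, commonly transient luciferase assays in mammalian cell lines.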
As to `CC1=NC(C)C(C)S1` (configuration not stated), the “odorant receptor agonist call” value was “inactive”.

On to `CCC1OC(=O)C(O)=C1C` (configuration not stated), for which the “odorant receptor agonist call” value is “inactive”.

For `CCCC(S)CCOC(C)=O` (configuration not stated), the “odorant receptor agonist call” value is “inactive”.

In the case of `CC1=C(O)C(=O)OC1C` (configuration not stated), the “odorant receptor agonist call” value was “inactive”.

For the next assay, the target named is T2, OR6A2 (Homo sapiens) (UniProt O95222).
T2 sequence (whole entry): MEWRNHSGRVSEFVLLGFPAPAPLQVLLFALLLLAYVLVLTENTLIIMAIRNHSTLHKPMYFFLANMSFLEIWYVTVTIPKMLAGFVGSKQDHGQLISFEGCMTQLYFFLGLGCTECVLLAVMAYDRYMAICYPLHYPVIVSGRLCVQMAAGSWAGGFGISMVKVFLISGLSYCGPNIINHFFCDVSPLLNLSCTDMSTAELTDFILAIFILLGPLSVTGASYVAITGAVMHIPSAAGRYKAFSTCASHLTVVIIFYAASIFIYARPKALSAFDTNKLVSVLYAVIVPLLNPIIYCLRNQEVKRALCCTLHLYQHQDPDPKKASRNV
The conditions noted are these: stereoisomer not certain. In outline: as §1
For `CCC(S)C(C)CO` (configuration not stated), the “odorant receptor agonist call” value is “inactive”.

On to `CC(=O)c1c(C)c([N+](=O)[O-])c(C(C)(C)C)c([N+](=O)[O-])c1C`, for which the “odorant receptor agonist call” value was “inactive”.

On to `CC1CCCCCCCCCCCCC(=O)C1` (configuration not stated), for which the “odorant receptor agonist call” value is “inactive”.

Regarding `CCCCCCC=CCCC=O`, the “odorant receptor agonist call” value was “inactive”.

On to `Cc1cnc(C)c(C)n1`, for which the “odorant receptor agonist call” value was “inactive”.

In the case of `CC1=C(O)C(=O)C(C)O1` (configuration not stated), the “odorant receptor agonist call” value was “inactive”.

On to `CCC1OC(C)=C(O)C1=O` (configuration not stated), for which the “odorant receptor agonist call” value was “inactive”.

As to `CC1=NC(C)C(C)S1` (configuration not stated), the “odorant receptor agonist call” value is “inactive”.

With `CCCCCC(S)C(C)CO` (configuration not stated), the “odorant receptor agonist call” value was “inactive”.

`CCCCCC(=O)C(C)C(C)=O` (configuration not stated): the “odorant receptor agonist call” value was “inactive”.

As for `CCC1OC(=O)C(O)=C1C` (configuration not stated), the “odorant receptor agonist call” value is “inactive”.

Take `CCCC(S)CCOC(C)=O` (configuration not stated): the “odorant receptor agonist call” value is “inactive”.

With `CC(CO)CS` (configuration not stated), the “odorant receptor agonist call” value is “inactive”.

Take `CC1=C(O)C(=O)OC1C` (configuration not stated): the “odorant receptor agonist call” value was “inactive”.

For `CCCCC(S)C(C)CO` (configuration not stated), the “odorant receptor agonist call” value was “inactive”.

The subject of a further assay is T3, OR6A2 I50V.
T3 sequence (whole entry): T2 sequence (whole entry) with I50V
Particulars: stereoisomer not certain. In outline:
as §1
In the case of `CCCCCCC=CCCC=O`, the “odorant receptor agonist call” value is “inactive”.

For the compound `Cc1cnc(C)c(C)n1`, the “odorant receptor agonist call” value was “inactive”.

In the case of `CC1=C(O)C(=O)C(C)O1` (configuration not stated), the “odorant receptor agonist call” value was “inactive”.

Take `CCC1OC(C)=C(O)C1=O` (configuration not stated): the “odorant receptor agonist call” value was “inactive”.

As for `CC1=NC(C)C(C)S1` (configuration not stated), the “odorant receptor agonist call” value was “inactive”.

With `CCC1OC(=O)C(O)=C1C` (configuration not stated), the “odorant receptor agonist call” value was “inactive”.

On to `CCCC(S)CCOC(C)=O` (configuration not stated), for which the “odorant receptor agonist call” value is “inactive”.

On to `CC1=C(O)C(=O)OC1C` (configuration not stated), for which the “odorant receptor agonist call” value was “inactive”.

The target of another assay is T4, OR6B1 (Homo sapiens) (UniProt O95007).
T4 sequence (whole entry): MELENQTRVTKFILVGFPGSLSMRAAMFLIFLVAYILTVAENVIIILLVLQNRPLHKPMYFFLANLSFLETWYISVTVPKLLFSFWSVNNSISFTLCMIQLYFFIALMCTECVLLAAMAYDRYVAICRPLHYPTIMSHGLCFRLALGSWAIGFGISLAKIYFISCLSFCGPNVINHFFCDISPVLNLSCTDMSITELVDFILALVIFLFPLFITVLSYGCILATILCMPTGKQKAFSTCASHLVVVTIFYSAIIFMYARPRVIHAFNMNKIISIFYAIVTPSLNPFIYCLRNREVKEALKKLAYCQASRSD
The conditions noted are these: stereoisomer not certain. In outline: as §1
As to `CCC(S)C(C)CO` (configuration not stated), the “odorant receptor agonist call” value was “inactive”.

`CC(=O)c1c(C)c([N+](=O)[O-])c(C(C)(C)C)c([N+](=O)[O-])c1C`: the “odorant receptor agonist call” value was “inactive”.

For the compound `CC1CCCCCCCCCCCCC(=O)C1` (configuration not stated), the “odorant receptor agonist call” value was “inactive”.

Turning to `CCCCCCC=CCCC=O`, the “odorant receptor agonist call” value was “inactive”.

In the case of `Cc1cnc(C)c(C)n1`, the “odorant receptor agonist call” value is “inactive”.

On to `CC1=C(O)C(=O)C(C)O1` (configuration not stated), for which the “odorant receptor agonist call” value is “inactive”.

On to `CCC1OC(C)=C(O)C1=O` (configuration not stated), for which the “odorant receptor agonist call” value was “inactive”.

As for `CC1=NC(C)C(C)S1` (configuration not stated), the “odorant receptor agonist call” value was “inactive”.

For the compound `CCCCCC(S)C(C)CO` (configuration not stated), the “odorant receptor agonist call” value was “inactive”.

`CCCCCC(=O)C(C)C(C)=O` (configuration not stated): the “odorant receptor agonist call” value is “inactive”.

Consider `CCC1OC(=O)C(O)=C1C` (configuration not stated), for which the “odorant receptor agonist call” value is “inactive”.

Take `CCCC(S)CCOC(C)=O` (configuration not stated): the “odorant receptor agonist call” value was “inactive”.

Take `CC(CO)CS` (configuration not stated): the “odorant receptor agonist call” value is “inactive”.

For the compound `CC1=C(O)C(=O)OC1C` (configuration not stated), the “odorant receptor agonist call” value was “inactive”.

For the compound `CCCCC(S)C(C)CO` (configuration not stated), the “odorant receptor agonist call” value was “inactive”.

The target in the next assay is T5, OR6B2 (Homo sapiens) (UniProt Q6IFH4).
T5 sequence (whole entry): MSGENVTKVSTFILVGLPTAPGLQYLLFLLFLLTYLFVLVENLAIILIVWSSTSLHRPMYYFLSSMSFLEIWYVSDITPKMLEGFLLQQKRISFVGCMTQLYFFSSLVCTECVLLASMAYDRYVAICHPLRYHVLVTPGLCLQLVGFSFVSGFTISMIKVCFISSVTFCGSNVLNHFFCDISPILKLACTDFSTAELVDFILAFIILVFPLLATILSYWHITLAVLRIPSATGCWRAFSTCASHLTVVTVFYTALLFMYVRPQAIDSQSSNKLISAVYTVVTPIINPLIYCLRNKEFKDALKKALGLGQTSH
The conditions noted are these: stereoisomer not certain. In outline:
as §1
For the compound `CCC(S)C(C)CO` (configuration not stated), the “odorant receptor agonist call” value is “inactive”.

Consider `CC(=O)c1c(C)c([N+](=O)[O-])c(C(C)(C)C)c([N+](=O)[O-])c1C`, for which the “odorant receptor agonist call” value was “inactive”.

With `CC1CCCCCCCCCCCCC(=O)C1` (configuration not stated), the “odorant receptor agonist call” value was “inactive”.

`CCCCCCC=CCCC=O`: the “odorant receptor agonist call” value is “inactive”.

`Cc1cnc(C)c(C)n1`: the “odorant receptor agonist call” value was “inactive”.

As to `CC1=C(O)C(=O)C(C)O1` (configuration not stated), the “odorant receptor agonist call” value was “inactive”.

Turning to `CCC1OC(C)=C(O)C1=O` (configuration not stated), the “odorant receptor agonist call” value is “inactive”.

For `CC1=NC(C)C(C)S1` (configuration not stated), the “odorant receptor agonist call” value was “inactive”.

`CCCCCC(S)C(C)CO` (configuration not stated): the “odorant receptor agonist call” value was “inactive”.

For the compound `CCCCCC(=O)C(C)C(C)=O` (configuration not stated), the “odorant receptor agonist call” value is “inactive”.

On to `CCC1OC(=O)C(O)=C1C` (configuration not stated), for which the “odorant receptor agonist call” value was “inactive”.

For the compound `CCCC(S)CCOC(C)=O` (configuration not stated), the “odorant receptor agonist call” value was “inactive”.

As for `CC(CO)CS` (configuration not stated), the “odorant receptor agonist call” value was “inactive”.

Consider `CC1=C(O)C(=O)OC1C` (configuration not stated), for which the “odorant receptor agonist call” value is “inactive”.

In the case of `CCCCC(S)C(C)CO` (configuration not stated), the “odorant receptor agonist call” value is “inactive”.
